Data set [1] relates to Vero. Briefly: In vitro antiviral activity was determined by plaque-reduction assay in HSV-1(strain 2931) infected Vero cell monolayers. Format: functional. To be noted: Chlorocebus sabaeus, read-out: ED50 (the source's name). In a few lines: (§1)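 Vero cell monolayers infected with about 20–30 pfu per well (HSV-1 strain 2931 or HSV-2 strain G), 2 h incubation, then overlaid with maintenance medium containing various drug concentrations. Plaques counted after 2 days of development. ED50 (50% plaque reduction) calculated by linear regression. Values are the mean of three separate experiments run in parallel.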
Background: Plaques are areas of infected cells; plaque reduction assays count them against a control.

Data set [2] in a line: Cytotoxicity expressed as ID50 which is the concentration required for 50% growth inhibition of normal human lymphocytes. To be noted: read-out: ID50 (the source's name). In a few lines:
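Normal human lymphoblasts stimulated with PHA; drug concentration causing 50% inhibition of replication (ID50) determined; values are means of three separate experiments run in parallel.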

In data set [3] the test system is Vero. Description: In vitro antiviral activity was determined by plaque-reduction assay in HSV-2 (strain G) infected Vero cell monolayers. To be noted: Chlorocebus sabaeus, read-out: ED50 (the source's name). Type of data set: functional. In a few lines:
as §1

With `O=c1[nH]c(=O)n([C@H]2O[C@@H](CO)[C@H](O)[C@@H]2F)cc1/C=C/Br`, the results for the EC50 in the data set with Vero [1] and with Vero [3] were 400 nM and 13900 nM, respectively. In data set [2], the GI50 is over 100000 nM.

Regarding `Nc1nc(=O)n([C@@H]2O[C@H](CO)[C@@H](O)[C@H]2F)cc1I`, the EC50 with Vero [1] was found to be 24 nM; in the data set on Vero [3], 14 nM. Besides, the GI50 in data set [2] stood at 8600 nM.

With `O=c1[nH]c(=O)n([C@@H]2O[C@H](CO)[C@@H](O)[C@@H]2F)cc1/C=C/I`, the figures for the EC50 in the data set with Vero [1] and in the data set with Vero [3] were 1100 nM and 17300 nM, respectively. For the same compound, the GI50 in data set [2] is over 100000 nM.

`O=c1[nH]c(=O)n([C@@H]2O[C@H](CO)[C@@H](O)[C@@H]2F)cc1/C=C/Cl`: the figures for the EC50 in the data set with Vero [1] and with Vero [3] were 540 nM and 6900 nM, respectively. Besides, in data set [2], the GI50 is over 100000 nM.

In the case of `CCc1cn([C@H]2O[C@@H](CO)[C@H](O)[C@@H]2F)c(=O)[nH]c1=O`, the EC50 in the data set with Vero [1] came out at 240 nM; in the data set on Vero [3] it was 650 nM. For the same compound, in data set [2], the GI50 is over 100000 nM.

For the compound `C=Cc1cn([C@@H]2O[C@H](CO)[C@@H](O)[C@H]2F)c(=O)[nH]c1=O`, the EC50 was found to be 160 nM in the data set with Vero [1] and 690 nM in the data set with Vero [3]. In addition, the GI50 in data set [2] is over 100000 nM.

Regarding `O=c1[nH]c(=O)n([C@H]2C[C@H](O)[C@@H](CO)O2)cc1/C=C/Br` [BRIVUDINE], the EC50 in the data set with Vero [1] worked out at 70 nM; with Vero [3], 13000 nM.

Source of the values: ChEMBL document CHEMBL1122752, “Nucleosides. 129. Synthesis of antiviral nucleosides: 5-alkenyl-1-(2-deoxy-2-fluoro-beta-D-arabinofuranosyl)uracils” (J Med Chem, 1984).
